The source of these data is ChEMBL document CHEMBL1250506, “Synthesis of novel sulfanilamide-derived 1,2,3-triazoles and their evaluation for antibacterial and antifungal activities” (2010).

≈ marks a conversion by molar mass, not a printed value.

Common to all, as to type: functional
Test [1] in a line: Antibacterial activity against Eberthella typhosa by twofold serial dilution technique.
A further test concerns Bacillus subtilis. As to the kind of experiment: Antibacterial activity against Bacillus subtilis ATCC 6633 by twofold serial dilution technique.
Another test relates to Shigella dysenteriae. Put plainly: Antibacterial activity against Shigella dysenteriae by twofold serial dilution technique. Put shortly: (§1)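 MIC by two-fold broth dilution in 96-well plates following NCCLS. Compounds were dissolved in DMSO as stock, then diluted in Mueller-Hinton broth to 512 down to 0.5. Inoculum was bacterial suspension adjusted with sterile saline to 1 ×10⁵ CFU. Plates were incubated 37 °C for 24 h, with a DMSO-supplemented medium control at matching dilutions. Chloramphenicol was the reference.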

Another test relates to Pseudomonas aeruginosa. As to the kind of experiment: Antibacterial activity against Pseudomonas aeruginosa by twofold serial dilution technique.
For test [2], the system named is Staphylococcus aureus. Put plainly: Antibacterial activity against methicillin-resistant Staphylococcus aureus N315 by twofold serial dilution technique. Put shortly: as §1
In another test the test system is Escherichia coli. As to the kind of experiment: Antibacterial activity against Escherichia coli JM 109 by twofold serial dilution technique.
The next test concerns Candida. As to the kind of experiment: Antifungal activity against Candida mycoderma by twofold serial dilution technique. Put shortly: (§2)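 Two-fold serial dilution MIC in 96-well microtest plates. Test compounds from DMSO stocks, with fluconazole as reference. MIC read as the first well showing about 80% growth reduction versus the drug-free well.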
In the next test the test system is Candida albicans. As to the kind of experiment: Antifungal activity against Candida albicans ATCC 76615 by twofold serial dilution technique. An outline of the steps: as §2
Test [3] has as its system Staphylococcus aureus. Put plainly: Antibacterial activity against Staphylococcus aureus ATCC 25923 by twofold serial dilution technique.

With `CCCCCCCCCCCCn1cc(CNS(=O)(=O)c2ccc(N)cc2)nn1`, the minimal inhibitory concentration (MIC) in [1] was 64 µg/mL (≈ 152 µM); in the test with Bacillus subtilis it was 128 µg/mL (≈ 304 µM); in the test with Shigella dysenteriae, 32 µg/mL (≈ 75.9 µM); in the test with Pseudomonas aeruginosa, 32 µg/mL (≈ 75.9 µM); with Staphylococcus aureus [2], 128 µg/mL (≈ 304 µM); with Escherichia coli, 64 µg/mL (≈ 152 µM). Moreover, the figures for the MIC with Candida, against Candida albicans and against Staphylococcus aureus [3] were 256 µg/mL (≈ 607 µM), 512 µg/mL (≈ 1210 µM) and 128 µg/mL (≈ 304 µM), respectively.
In the case of `CCCCCn1cc(CNS(=O)(=O)c2ccc(N)cc2)nn1`, the MIC is 512 µg/mL (≈ 1580 µM) in test [1]; over 512 µg/mL in the test with Bacillus subtilis; 512 µg/mL (≈ 1580 µM) against Shigella dysenteriae; 512 µg/mL (≈ 1580 µM) in the test with Pseudomonas aeruginosa; over 512 µg/mL with Staphylococcus aureus [2]; over 512 µg/mL with Escherichia coli. Further, the MIC against Candida, with Candida albicans and against Staphylococcus aureus [3] was over 512 µg/mL each time.
For the compound `CCCCCCn1cc(CNS(=O)(=O)c2ccc(N)cc2)nn1`, the minimum inhibitory concentration (MIC) in test [1] was over 512 µg/mL; in the test on Bacillus subtilis it was 256 µg/mL (≈ 759 µM); in the test on Shigella dysenteriae it was 256 µg/mL (≈ 759 µM); in the test on Pseudomonas aeruginosa, 256 µg/mL (≈ 759 µM); against Staphylococcus aureus [2], 512 µg/mL (≈ 1520 µM); with Escherichia coli, over 512 µg/mL. For the same compound, the MIC against Candida is over 512 µg/mL; in the test on Candida albicans, over 512 µg/mL; with Staphylococcus aureus [3] it was 512 µg/mL (≈ 1520 µM).
Take `CCCCCCCCCCCCCCCCn1cc(CNS(=O)(=O)c2ccc(N)cc2)nn1`: the MIC in test [1] turned out to be 128 µg/mL (≈ 268 µM); against Bacillus subtilis, 256 µg/mL (≈ 536 µM); in the test with Shigella dysenteriae, 128 µg/mL (≈ 268 µM); in the test with Pseudomonas aeruginosa, 64 µg/mL (≈ 134 µM); against Staphylococcus aureus [2] it was 512 µg/mL (≈ 1070 µM); against Escherichia coli it was 256 µg/mL (≈ 536 µM). For the same compound, the values for the minimum inhibitory concentration (MIC) with Candida, in the test on Candida albicans and with Staphylococcus aureus [3] were over 512 µg/mL, over 512 µg/mL and 256 µg/mL (≈ 536 µM), respectively.
Regarding `CCCCCCCCCCn1cc(CNS(=O)(=O)c2ccc(N)cc2)nn1`, the MIC in test [1] stood at 128 µg/mL (≈ 325 µM); against Bacillus subtilis it was 64 µg/mL (≈ 163 µM); against Shigella dysenteriae it was 128 µg/mL (≈ 325 µM); with Pseudomonas aeruginosa, 64 µg/mL (≈ 163 µM); with Staphylococcus aureus [2], 512 µg/mL (≈ 1300 µM); against Escherichia coli, 512 µg/mL (≈ 1300 µM). The MIC is over 512 µg/mL against Candida, over 512 µg/mL in the test with Candida albicans and 256 µg/mL (≈ 650 µM) against Staphylococcus aureus [3].
For `OC(Cn1cncn1)(Cn1cncn1)c1ccc(F)cc1F` [FLUCONAZOLE], the MIC is 4 µg/mL (≈ 13.1 µM) in the test on Candida and 0.5 µg/mL (≈ 1.63 µM) in the test with Candida albicans.
`Nc1ccc(S(=O)(=O)NCc2cn(Cc3ccc(F)cc3F)nn2)cc1`: the MIC in [1] was 128 µg/mL (≈ 337 µM); in the test with Bacillus subtilis, 128 µg/mL (≈ 337 µM); against Shigella dysenteriae it was 16 µg/mL (≈ 42.2 µM); against Pseudomonas aeruginosa, 16 µg/mL (≈ 42.2 µM); in the test on Staphylococcus aureus [2] it was 128 µg/mL (≈ 337 µM); in the test with Escherichia coli, 128 µg/mL (≈ 337 µM). Moreover, the MIC against Candida worked out at 512 µg/mL (≈ 1350 µM); against Candida albicans it was 256 µg/mL (≈ 675 µM); against Staphylococcus aureus [3], 64 µg/mL (≈ 169 µM).
On to `Nc1ccc(S(=O)(=O)NCc2cn(Cc3ccccc3Cl)nn2)cc1`, for which the minimal inhibitory concentration (MIC) in [1] was over 512 µg/mL; with Bacillus subtilis, over 512 µg/mL; in the test with Shigella dysenteriae, 512 µg/mL (≈ 1360 µM); with Pseudomonas aeruginosa it was 512 µg/mL (≈ 1360 µM); with Staphylococcus aureus [2], over 512 µg/mL; with Escherichia coli it was over 512 µg/mL. Further, the minimal inhibitory concentration (MIC) in the test with Candida, with Candida albicans and against Staphylococcus aureus [3] was over 512 µg/mL throughout.
Take `Nc1ccc(S(=O)(=O)NCc2cn(Cc3ccc([N+](=O)[O-])cc3)nn2)cc1`: the MIC in test [1] is over 512 µg/mL; with Bacillus subtilis it was 256 µg/mL (≈ 659 µM); with Shigella dysenteriae, over 512 µg/mL; against Pseudomonas aeruginosa it was over 512 µg/mL; with Staphylococcus aureus [2], 256 µg/mL (≈ 659 µM); in the test with Escherichia coli it was over 512 µg/mL. Moreover, the minimal inhibitory concentration (MIC) in the test on Candida, against Candida albicans and in the test on Staphylococcus aureus [3] was over 512 µg/mL in each case.
Take `O=C(N[C@H](CO)[C@H](O)c1ccc([N+](=O)[O-])cc1)C(Cl)Cl` [CHLORAMPHENICOL]: the MIC in test [1] stood at 2 µg/mL (≈ 6.19 µM); against Bacillus subtilis it was 2 µg/mL (≈ 6.19 µM); against Shigella dysenteriae, 4 µg/mL (≈ 12.4 µM); with Pseudomonas aeruginosa, 8 µg/mL (≈ 24.8 µM); against Staphylococcus aureus [2] it was 2 µg/mL (≈ 6.19 µM); in the test with Escherichia coli, 4 µg/mL (≈ 12.4 µM). In the test on Staphylococcus aureus [3], the lowest concentration to inhibit growth (MIC) was 4 µg/mL (≈ 12.4 µM).
Turning to `CCCCCCCCn1cc(CNS(=O)(=O)c2ccc(N)cc2)nn1`, the MIC in test [1] is 256 µg/mL (≈ 700 µM); against Bacillus subtilis, 256 µg/mL (≈ 700 µM); in the test on Shigella dysenteriae, 256 µg/mL (≈ 700 µM); against Pseudomonas aeruginosa it was 128 µg/mL (≈ 350 µM); against Staphylococcus aureus [2] it was 512 µg/mL (≈ 1400 µM); with Escherichia coli, 512 µg/mL (≈ 1400 µM). For the same compound, the minimum inhibitory concentration (MIC) in the test with Candida was 512 µg/mL (≈ 1400 µM); in the test on Candida albicans, over 512 µg/mL; in the test with Staphylococcus aureus [3] it was over 512 µg/mL.
For `Nc1ccc(S(=O)(=O)NCc2cn(Cc3cccc(Cl)c3)nn2)cc1`, the minimum inhibitory concentration (MIC) is 256 µg/mL (≈ 678 µM) in test [1]; over 512 µg/mL against Bacillus subtilis; over 512 µg/mL in the test on Shigella dysenteriae; 512 µg/mL (≈ 1360 µM) with Pseudomonas aeruginosa; 256 µg/mL (≈ 678 µM) against Staphylococcus aureus [2]; over 512 µg/mL against Escherichia coli. The values for the MIC with Candida, against Candida albicans and in the test on Staphylococcus aureus [3] were over 512 µg/mL, over 512 µg/mL and 512 µg/mL (≈ 1360 µM), respectively.
Take `C#CCNS(=O)(=O)c1ccc(N)cc1`: the minimum inhibitory concentration (MIC) (in test [1]; in the test with Bacillus subtilis; against Shigella dysenteriae; with Pseudomonas aeruginosa; with Staphylococcus aureus [2]; in the test with Escherichia coli) was over 512 µg/mL in each case. The MIC in the test on Candida, in the test with Candida albicans and against Staphylococcus aureus [3] was over 512 µg/mL in each case.
For `Cc1cccc(Cn2cc(CNS(=O)(=O)c3ccc(N)cc3)nn2)c1`, the minimum inhibitory concentration (MIC) is 512 µg/mL (≈ 1430 µM) in [1]; 512 µg/mL (≈ 1430 µM) against Bacillus subtilis; over 512 µg/mL in the test with Shigella dysenteriae; over 512 µg/mL in the test with Pseudomonas aeruginosa; over 512 µg/mL in the test on Staphylococcus aureus [2]; over 512 µg/mL in the test on Escherichia coli. Also, the MIC against Candida, in the test with Candida albicans and with Staphylococcus aureus [3] was over 512 µg/mL in each case.
Consider `Nc1ccc(S(=O)(=O)NCc2cn(Cc3ccc(F)cc3)nn2)cc1`, for which the MIC is 256 µg/mL (≈ 708 µM) in test [1]; over 512 µg/mL in the test with Bacillus subtilis; 128 µg/mL (≈ 354 µM) against Shigella dysenteriae; 128 µg/mL (≈ 354 µM) against Pseudomonas aeruginosa; over 512 µg/mL against Staphylococcus aureus [2]; 256 µg/mL (≈ 708 µM) in the test on Escherichia coli. The figures for the minimum inhibitory concentration (MIC) against Candida, in the test on Candida albicans and against Staphylococcus aureus [3] were over 512 µg/mL, over 512 µg/mL and 128 µg/mL (≈ 354 µM), respectively.
On to `Nc1ccc(S(=O)(=O)NCc2cn(Cc3ccc(Cl)cc3Cl)nn2)cc1`, for which the minimal inhibitory concentration (MIC) in [1] is 128 µg/mL (≈ 310 µM); against Bacillus subtilis, 128 µg/mL (≈ 310 µM); in the test with Shigella dysenteriae it was 32 µg/mL (≈ 77.6 µM); with Pseudomonas aeruginosa, 64 µg/mL (≈ 155 µM); in the test with Staphylococcus aureus [2] it was 128 µg/mL (≈ 310 µM); against Escherichia coli, 128 µg/mL (≈ 310 µM). Further, the values for the minimum inhibitory concentration (MIC) with Candida, with Candida albicans and against Staphylococcus aureus [3] were 512 µg/mL (≈ 1240 µM), 512 µg/mL (≈ 1240 µM) and 64 µg/mL (≈ 155 µM), respectively.
Take `Nc1ccc(S(=O)(=O)NCc2cn(Cc3ccccc3)nn2)cc1`: the minimal inhibitory concentration (MIC) in [1] is 512 µg/mL (≈ 1490 µM); in the test with Bacillus subtilis, over 512 µg/mL; against Shigella dysenteriae it was 512 µg/mL (≈ 1490 µM); against Pseudomonas aeruginosa, 512 µg/mL (≈ 1490 µM); in the test on Staphylococcus aureus [2] it was 256 µg/mL (≈ 745 µM); in the test with Escherichia coli, over 512 µg/mL. In addition, the minimal inhibitory concentration (MIC) against Candida is over 512 µg/mL; with Candida albicans, over 512 µg/mL; in the test on Staphylococcus aureus [3], 512 µg/mL (≈ 1490 µM).
`Nc1ccc(S(=O)(=O)NCc2cn(Cc3ccc(Cl)cc3)nn2)cc1`: the minimal inhibitory concentration (MIC) in test [1] was 512 µg/mL (≈ 1360 µM); against Bacillus subtilis, over 512 µg/mL; in the test with Shigella dysenteriae it was over 512 µg/mL; against Pseudomonas aeruginosa it was over 512 µg/mL; against Staphylococcus aureus [2], over 512 µg/mL; against Escherichia coli it was over 512 µg/mL. Besides, the MIC with Candida is over 512 µg/mL; against Candida albicans, over 512 µg/mL; in the test on Staphylococcus aureus [3], 512 µg/mL (≈ 1360 µM).
